Reference: paper PMC2822702 (Biochimica et biophysica acta, 2009)
Numbering of substitutions follows the chain as printed. Numbers in names are those of the source.

B1: wt Bid: recombinant full-length wild type mouse Bid with N-terminal six-histidine tag (protein, UniProt P70444 1-195, looked up)
chain: MDSEVSNGSGLGAEHITDLLVFGFLQSSGCTRQELEVLGRELPVQAYWEADLEDELQTDGSQASRSFNQGRIEPDSESQEEIIHNIARHLAQIGDEMDHNIQPTLVRQLAAQFMNGSLSEEDKRNCLAKALDEVKTAFPRDMENDKAMLIMTMLLAKKVASHAPSLLRDVFHTTVNFINQNLFSYVRNLVRNEMD
modifications: full-length N-terminal His6 tag
B2: K157E Bid: recombinant mouse Bid, lysine 157 replaced by glutamic acid (protein, UniProt P70444 1-195, looked up, variant K157E)
BH3-interacting domain death …: B1 chain with K157E
B3: K157E Bid YFP: C-terminal YFP-tagged full-length mouse Bid K157E expressed by transfection (protein, UniProt P70444 1-195, looked up, variant K157E)
chain: B1 chain with K157E
modifications: full-length C-terminal YFP fusion
B4: wt Bid YFP: C-terminal YFP-tagged full-length wild type mouse Bid expressed by transfection (protein, UniProt P70444 1-195, looked up)
chain: B1 chain
modifications: full-length C-terminal YFP tag
B5: R187E Bid: recombinant mouse Bid, arginine 187 replaced by glutamic acid (protein, UniProt P70444 1-195, looked up, variant R187E)
BH3-interacting domain death …: B1 chain with R187E
B6: R187E Bid YFP: C-terminal YFP-tagged full-length mouse Bid R187E expressed by transfection (protein, UniProt P70444 1-195, looked up, variant R187E)
chain: B1 chain with R187E
modifications: full-length C-terminal YFP tag

How the values were obtained:
wt Bid = molecular target: T1, wt Bid (Mus musculus, UniProt P70444); assay: ADIFAB fluorescence quenching; type: binding; settings: recombinant mouse wt Bid, ADIFAB 0.2 μM, room temperature
T1 sequence (P70444 1-195): B1 chain
Procedure, shortened: (§1)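 Recombinant N-terminal His6-tagged mouse Bid was expressed in E. coli BL21(DE3)pLysS and purified on a chelating affinity column. ADIFAB at 0.2 μM in 10 mM Tris pH 8.0, 0.15 M NaCl, 1 mM EGTA was run alone or with Bid at 22–24 °C. Lipid ligand was titrated with excitation at 390 nm and emission read at 410–610 nm. Kd was taken from Stern–Volmer (F0/F) slopes.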

Bid K157E = molecular target: T2, Bid K157E (Mus musculus, UniProt P70444, K157E); assay: ADIFAB fluorescence quenching; type: binding; settings: recombinant mouse Bid K157E mutant, ADIFAB 0.2 μM, room temperature
T2 sequence (P70444 1-195 K157E): B1 chain with K157E
Procedure, shortened: as §1

Bid R187E = molecular target: T3, Bid R187E (Mus musculus, UniProt P70444, R187E); assay: ADIFAB fluorescence quenching; type: binding; settings: recombinant mouse Bid R187E mutant, ADIFAB 0.2 μM, room temperature
T3 sequence (P70444 1-195 R187E): B1 chain with R187E
Procedure, shortened: as §1

mouse liver mitochondria = assay: Cell-free assay of cytochrome c release from isolated mitochondria; type: biochemical; settings: for release of cytochrome c: 200 nM full-length recombinant Bid protein, no exogenous lysolipids, 15 min
Procedure, shortened: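 They were incubated 15 min at 22 °C with 200 nM recombinant full-length mouse Bid plus 2 μM LPC-C16 added from ethanol, then pelleted. Supernatant cytochrome c was immunoblotted and quantified by densitometry (n=3, t-test), with controls of 500 μM LPC-C16 and no Bid.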

[1] = tested on: FSK7 mouse mammary epithelial cells; assay: Anoikis of mammary epithelial cells expressing YFP-tagged Bid; type: cell-based; settings: FL Bid YFP over-expressed, 5 h detached
Procedure, shortened: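 FSK7 cells were grown in DMEM/F-12 with 5 ng/ml EGF, 5 μg/ml insulin and 2% FCS at 37 °C, 5% CO₂. They were lipofected with C-terminal YFP-tagged full-length Bid or YFP alone. At 18 h post-transfection cells were detached onto polyHEMA for 5 h, cytospun, PFA-fixed and Hoechst-stained. Apoptosis was scored by nuclear morphology as mean ± SEM.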

| Molecule | Kd (wt Bid) [nM] | Kd (Bid K157E) [nM] | Kd (Bid R187E) [nM] | release of cytochrome c (mouse liver mitochondria) | further results |
| --- | --- | --- | --- | --- | --- |
| CCCCCCCCCCCCCCCC(=O)OC[C@@H](O)COP(=O)([O-])OCC[N+](C)(C)C [LPC-C16, 1-palmitoyl-LPC] | ~4000 | ~4000 | 5500 | – | enhancement of cytochrome c release (mouse liver mitochondria; 2 μM LPC-C16 with 200 nM K157E FL Bid): much stronger enhancement; increase in capacity of releasing cytochrome c (mouse liver mitochondria; 2 μM LPC-C16 with 200 nM R187E FL Bid): ~2 fold; increase in capacity of releasing cytochrome c (mouse liver mitochondria; 2 μM LPC-C16 with 200 nM wt FL Bid): ~2 fold |
| CCCCCCCC/C=C\CCCCCCCC(=O)OC[C@@H](O)COP(=O)(O)OCC(O)CO (stereo partly drawn) [LPG-C18, 1-oleyl-LPG] | 80 | 200 | 100 | – | – |
| monolysocardiolipin [MCL] | 1300 | 1800 | ~1400 | – | – |
| B1 | – | – | – | some release of cytochrome c | – |
| B2 | – | – | – | did not release cytochrome c | – |
| B3 | – | – | – | – | sensitisation to anoikis compared with wt Bid [1]: no difference |
| B4 | – | – | – | – | apoptosis (cell death) after detachment ([1]; nuclear morphology): around 85% |
| B5 | – | – | – | some release of cytochrome c | – |
| B6 | – | – | – | – | sensitisation to anoikis compared with wt Bid [1]: no difference |
